Compounds with a hit are over-represented: about 2.4% of the library has one in this group of screens.
HTR2A ag = activates the mouse 5-HT2A serotonin receptor | activation, % at 7.6 µM | P35363 | CHO-K1 mHTR2A beta-arrestin complementation, luminescence; percent of 30 µM serotonin response | actives 0.66% (n = 360,000) | AID 624169;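 active means activation above a run cutoff, the mean activation of all tested compounds plus 3 SD, cut at about 14% in these data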;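 further: 0% = plate median of compound wells and 100% = 30 µM serotonin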
Target sequence (P35363 whole entry, looked up): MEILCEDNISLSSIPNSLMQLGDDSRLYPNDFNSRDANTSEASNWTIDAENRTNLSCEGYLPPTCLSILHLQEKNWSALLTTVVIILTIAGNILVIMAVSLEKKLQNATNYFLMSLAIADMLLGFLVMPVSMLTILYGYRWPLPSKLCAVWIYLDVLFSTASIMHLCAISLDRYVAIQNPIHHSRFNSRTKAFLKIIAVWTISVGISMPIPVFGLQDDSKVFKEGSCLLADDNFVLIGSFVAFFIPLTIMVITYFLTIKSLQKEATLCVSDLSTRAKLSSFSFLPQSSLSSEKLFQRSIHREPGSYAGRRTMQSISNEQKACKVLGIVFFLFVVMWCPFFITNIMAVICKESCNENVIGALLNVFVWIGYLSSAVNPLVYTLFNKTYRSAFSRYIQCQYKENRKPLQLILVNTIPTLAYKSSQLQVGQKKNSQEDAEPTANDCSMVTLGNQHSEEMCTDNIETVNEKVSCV
Calb FLC = affects C. albicans growth with fluconazole; C. albicans CaCi-2 + fluconazole, Alamar Blue growth, 48 h; growth inhibition, % (test concentration not listed); actives 0.57% (n = 300,000); AID 1979;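 active means growth inhibition above about 58% in most replicates, limit read from the data, passing the limit was not always enough; inconclusive means exactly half the replicates above a set limit; inactive means most replicates below a set limit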;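 further: all wells also contain fluconazole at 8 µg/ml as a sub-toxic cotreatment; 0% = median of DMSO wells and 100% = median of geldanamycin control wells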
SR-BI DiI inh = inhibitors of mouse SR-BI mediated HDL lipid uptake. Q61009. ldlA[mSR-BI] CHO cells, DiI-HDL uptake fluorescence, 3 h. inhibition, % at 12.5 µM. actives 0.96% (n = 320,000);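 active means mean replicate inhibition of at least 70% and a set share of replicates each scoring 70 or more; inconclusive means meets just one of the two criteria; inactive means fails both criteria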;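 further: 0% = median of neutral control wells and 100% = median of positive control wells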
MIN6 prolif = induces beta-cell replication in MIN6 cells | MIN6 cells proliferation, ATPlite luminescence, 48 h; cells starved in 0.2% serum; 100% = growth in 10% serum | proliferation, % at 10 µM | actives 0.29% (n = 330,000) | AID 2380;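 active means compounds whose signal lies at least 3.5 SD above the mean of all wells on their plate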;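 further: 0% = DMSO-treated cells in low-serum medium and 100% = 10% serum control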
Ins promoter up = MIN6 insulin promoter up-regulation; MIN6 insulin promoter-GFP reporter, high-content imaging; hits give high values; z-score at 5 µM; actives 0.3% (n = 190,000); AID 1625;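 active means z-score above 3 at 5 µM with at least 500 cells counted in the well; inconclusive means wells under 500 cells, flagged as cytotoxic or low count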
SR-BI uptake up = SR-BI HDL lipid transfer activation | activation, % at 12.5 µM | AID 504775 | CHO ldlA[mSR-BI] cells, DiI-HDL uptake fluorescence, 3 h; 100 = double the neutral-control signal | actives 0.096% (n = 320,000);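 active means mean replicate activation of at least 60% and every replicate at or above 60%; inconclusive means mean or all-replicate condition met, but not both; inactive means mean below 60% and not all replicates reaching 60%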;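 further: 0% = median plate neutral-control signal and 100% = twice that signal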
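Test system: SR-BI-overexpressing, LDLR-lacking CHO cells; Also added: labelled HDL, 10 µg/mL; Measured by: bottom-read cell fluorescence after medium removal, ex 550/em 595 nm; Timing: 3 h uptake period with compound, 37 °C; Buffer or medium: F12, 0.5% BSA, 25 mM HEPES; Doses: single compound concentration, delivered by pin transfer.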
OPRM1 ag = activates human mu opioid receptor in HTR2A counterscreen. U2OS OPRM1 beta-arrestin PathHunter, luminescence; DMSO 0%, DAMGO 9.3 µM 100%. actives 5.3% (n = 2,300). activation, % at 9.3 µM. shares compounds with HTR2A ag;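 active means mean activation above the mean of DMSO-only wells plus 3 SD, cut at about 0.5% in these data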
m5-HT2A ag conf = mouse HTR2A agonism confirmed; shares compounds with HTR2A ag; CHO-K1 PathHunter beta-arrestin recruitment, luminescence; DMSO 0%, 30 µM serotonin 100%; activation, % at 7.6 µM; actives 19% (n = 2,300);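 active means mean activation across triplicates above the hit threshold derived in the original primary screen, cut at about 15% in these data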
Numbers without * were called inactive; ? = inconclusive; . = no result given.

SMILES	HTR2A ag	Calb FLC	SR-BI DiI inh	MIN6 prolif	Ins promoter up	SR-BI uptake up	OPRM1 ag	m5-HT2A ag conf
Cn1c2c(c(=O)n(C)c1=O)CS(=O)c1ccccc1N2 (stereo not given)	-1	.	.	.	.	.	.	.
CCc1ccc(S(=O)(=O)N2CCN(C(=O)C3CCN(C(C)=O)CC3)CC2)cc1	9	1	-12	2	.	12	.	.
O=C(NCCO)C(=O)Nc1cc2c3c(c1)CCC(=O)N3CCC2	14	-10	2	-3	.	.	.	.
CC(O)/C=C/c1ccc2ccccc2n1 (stereo not given)	19*	58	-38	-2	0.03	38	0	1
COc1ccc(C2Nc3ccccc3NC3=C2C(=O)CC(C)(C)C3)cc1OC (stereo not given)	17*	-1	4	2	.	-4	0.7*	8
OCC1(Cc2ccc(Cl)cc2)CCN(CC2CC=CCC2)CC1 (stereo not given)	15*	-10	-6	-2	0.93	6	0	14
CCCn1c(N)cc(=O)n(CCC)c1=O	16*	-14	14	0	-0.94	-14	-1	-5
Cc1cc(NC(=O)C(Cl)Cl)cc2c1OCO2	5	.	-27	.	.	27	.	.
COc1ccccc1CN1CCN(C(=O)c2cccc3ccccc23)CC1	-5	3	.	-2	.	.	.	.
CC(/C=N/n1c(-c2ccccc2)n[nH]c1=S)=C\c1ccco1	22*	33	-4	-2	-0.02	4	-1	-1
CCOC(=O)c1cnc(SCC(=O)OC)nc1N	26*	-11	-4	-2	.	4	-1	-3
COc1ccc(NS(=O)(=O)c2ccc(N3CCCC3)c(NC(=S)Nc3cccc(S(=O)(=O)N(C)C)c3)c2)cc1	.	5	.	-6	0.32	.	.	.
Cc1ccc(S(=O)(=O)N2CCOCC2)cc1C(=O)OCCOc1cccc(Cl)c1	-4	.	26	-7	.	-26	.	.
Cc1ccc(-n2c(C)nnc2SCC(=O)N(C)c2c(N)n(Cc3ccccc3)c(=O)[nH]c2=O)cc1	17*	.	-46	-1	.	.	0	-2
COc1ccc(NC(=O)c2cc(-c3ccccn3)nc3ccccc23)c(OC)c1	0	.	55	-2	.	-55	.	.
Cc1ccc2nccc(C(=O)N3CCCC(Nc4ccc(F)cc4)C3)c2c1 (stereo not given)	18*	-1	-13	3	.	13	-1	-2
COc1ccc2c(CC(=O)OCC(=O)N3CCc4ccccc43)coc2c1	16*	0	-8	2	1.4	8	0	-5
N/C(=N\O)c1ccccc1-n1cccc1	15*	-6	26	-2	-0.33	-26	-1	-3
COCCNC(=O)C(c1ccc(F)cc1)N(Cc1ccccc1)C(=O)CCC(=O)Nc1ccccn1 (stereo not given)	6	24	.	0	.	.	.	.
CC(C)(C)n1nnnc1C(c1cc2ccccc2o1)N(CCC#N)Cc1ccccc1 (stereo not given)	42*	.	.	.	.	.	-1	-6
C/C(=N/Nc1nc(-c2ccccc2)cc(-c2ccccc2)n1)c1ccc(N)cc1	.	.	.	.	-3.7	.	.	.
COc1cccc(NC(=O)CN(C)CC(=O)NCC(=O)Nc2ccc(F)cc2)c1	-4	.	-10	-2	.	10	.	.
CC(=O)NC(c1ccccc1)c1nc(-c2cccc(CO)c2)cs1 (stereo not given)	4	.	.	.	.	.	.	.
CN(c1ccccc1C(=O)Nc1ccccc1C(=O)NCc1ccco1)S(C)(=O)=O	14*	14	.	-3	-0.88	.	-1	-5
CC(C)(C)C(=O)NCc1ccc(C(=O)CSc2nnc(-c3ccncc3)n2C2CC2)s1	16*	.	-11	-1	.	11	-1	-2
SMILES	HTR2A ag	Calb FLC	SR-BI DiI inh	MIN6 prolif	Ins promoter up	SR-BI uptake up	OPRM1 ag	m5-HT2A ag conf
COc1ccc(N2CCC(CNC(=O)Nc3ccc(C)c(C)c3)C2)cc1 (stereo not given)	-6	12	25	-4	0.13	-25	.	.
CC(C)C[C@H](NC(=O)N1CCn2c1nc1ccccc12)C(=O)NCc1ccccc1	15*	-5	-6	-3	.	6	.	7
C=CCN1C=C(C(C)=O)C(=O)CC1	-1	.	-10	.	.	10	.	.
C/C(=N/NC(=O)CNC(=O)COc1ccccc1)c1ccc(Cl)cc1	16*	-14	3	2	.	-3	-1	-6
OC(c1ccc(F)c(F)c1)c1nc(-c2cccc(C(F)(F)F)c2)cs1 (stereo not given)	1	.	.	.	.	.	.	.
Nc1ccc2oc(-c3ccccn3)nc2c1	7	2	4	1	0.23	-4	.	.
O=c1c(-c2cc3ccccc3o2)[n+]([O-])c2ccccc2n1OCc1ccccn1	0	11	20	0	0.17	-20	.	.
Cc1ccc(/C=N/NC(=O)CN2C(=O)CSc3ccccc32)o1	20*	10	4	0	-0.52	-4	-1	-3
Cc1ccc(N2CCN(C(=O)C3CCCN(c4ncnc5c4nc4n5CCCCC4)C3)CC2)c(C)c1 (stereo not given)	15*	-1	16	-3	.	-16	-1	-4
CC(C)(C)c1ccc(CC(=O)N2CCC2(C)C(=O)NS(=O)(=O)c2cccc(OC(F)F)c2)cc1 (stereo not given)	16*	.	.	.	.	.	0	4
CCCCC[C@H]1CCCCC[C@H](O)C[C@@H](O)[C@H](O)/C=C/C(=O)O1	11	.	.	.	.	.	.	.
CCN(CC(=O)NC1CC1)S(=O)(=O)c1ccc(C)cc1	15*	-2	-15	3	.	15	-1	-5
Cc1nnc(SCc2cc(=O)[nH]c(=S)[nH]2)s1	16*	-6	-30	-2	-0.24	30	0	-4
CC(CCc1ccc(O)cc1)NCCc1ccc(O)c(O)c1 (stereo not given)	27*	24	-19	-8	.	19	0	120*
CC(C)(C)NC(=O)CN(C(=O)CNC(=O)c1cccs1)c1ccccc1F	16*	3	.	-1	.	.	0	4
Cc1ccccc1-n1ncc(C(C)NS(=O)(=O)c2sccc2C)c1C (stereo not given)	15*	-1	-7	-2	.	7	-1	-3

Screens (PubChem BioAssay)
